Assay results: ChEMBL document CHEMBL1144777, “An endophytic fungus from Hypericum perforatum that produces hypericin” (J Nat Prod, 2008)
Active and inactive are the calls of the source.

Legend:
Aspergillus niger = assay: Antimicrobial activity against Aspergillus niger DSM 1988 by disk diffusion method; assay type: functional, organism-based
Outline: (§1)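 Samples were fungal products from potato dextrose broth cultures, tested alongside authentic standards. Organic extracts of mycelia and broth were dried by rotary evaporation at 30 °C and redissolved in 1 mL HPLC-grade methanol.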

[1] = system: Salmonella enterica subsp. enterica; assay: Antimicrobial activity against Salmonella enterica ssp. enterica DSM 9898 by disk diffusion method; assay type: functional, organism-based; outline: as §1
Pseudomonas aeruginosa = assay: Antimicrobial activity against Pseudomonas aeruginosa DSM 1128 by disk diffusion method; assay type: functional, organism-based; outline: as §1
Staphylococcus aureus = assay: Antimicrobial activity against Staphylococcus aureus ssp. Aureus DSM 799 by disk diffusion method; assay type: functional; outline: as §1
Escherichia coli = assay: Antimicrobial activity against Escherichia coli DSM 682 by disk diffusion method; assay type: functional, organism-based; outline: as §1
Candida albicans = assay: Antimicrobial activity against Candida albicans DSM 1386 by disk diffusion method; assay type: functional, organism-based; outline: as §1
[2] = system: Klebsiella pneumoniae subsp. pneumoniae; assay: Antimicrobial activity against Klebsiella pneumoniae ssp. ozaenae DSM 681 by disk diffusion method; assay type: functional, organism-based; outline: as §1

Measured: Activity

Cc1cc(O)c2c(c1)C(=O)c1cc(O)cc(O)c1C2=O
active: all assays above

Cc1cc(O)c2c(=O)c3c(O)cc(O)c4c5c(O)cc(O)c6c(=O)c7c(O)cc(C)c8c1c2c(c34)c(c78)c65
active: all assays above
